Test results: paper PMC3870048 (Pharmaceutical research, 2013)
In brackets after ≈: the same amount, converted by molar mass. Like-named read-outs stand apart in the source and are kept apart here.

What was measured:
[1] = Donor solution solubility determination; type: physicochemical; settings: saturation solubility in 0.3 M acetate buffer pH 5.0 containing 10% propylene glycol, 32°C
[2] = Stability of codrugs in 0.3 M acetate buffer pH 5.0 at 32°C; type: physicochemical; settings: 0.3 M acetate buffer pH 5.0, 32°C
Outline: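 Codrug was predissolved in ACN and spiked into prewarmed buffer (<1% ACN). 100 μl aliquots were taken at intervals, quenched with 900 μl ACN and held at -80°C. Analysis was by C18 HPLC-UV with ACN:acidic aqueous (70:30, pH 3.0) mobile phase and standards of 100–10,000 ng/ml. Data were fit to pseudo first-order kinetics; triplicate.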

[3] = in 43% PG, 43% ethanol containing solution; data previously reported; cited from earlier work
[4] = earlier proof of concept study; cited from earlier work
[5] = In vitro diffusion studies across microneedle-treated skin; type: in vitro ADME, Yucatan miniature pig; settings: skin at end of 48 h diffusion experiment
Outline: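 Yucatan minipig skin, dermatomed 1.4-1.8 mm, pierced 20 times with a 5-needle array (100 pores per 0.95 cm2 area). Flow-through cells held at 32°C. Donor: 250 μl of excess drug in 0.3 M acetate pH 5.0 with 10% PG. Receiver: pH 7.4 water with 20% ethanol, 1.5 ml/h. At 48 h the permeation area was minced and extracted overnight in 10 ml ACN at 32°C, then analysed by HPLC; n≥3.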

With Cl.O=C(Cc1ccccc1Nc1c(Cl)cccc1Cl)Oc1ccc2c3c1O[C@H]1C(=O)CC[C@@]4(O)[C@@H](C2)N(CC2CC2)CC[C@]314 [Codrug I (hydrochloride salt)] as the compound, how does the Solubility [1] read?
The Solubility was 83.8 ± 15.4 mM.

For O=C(Cc1ccccc1Nc1c(Cl)cccc1Cl)O[C@@H]1CC[C@@]2(O)[C@H]3Cc4ccc(O)c5c4[C@@]2(CCN3CC2CC2)[C@H]1O5 [Codrug II], which “Pseudo first order rate constant (k)” value [2] is on record?
The value was 0.0052 days ^−1.

And the “Stability (approx. half-life)” value [2]?
The value was 130.88 ± 4.94 days.

Which “Pseudo first order rate constant (k)” value [2] does the source give for O=C(Cc1ccccc1Nc1c(Cl)cccc1Cl)Oc1ccc2c3c1O[C@H]1C(=O)CC[C@@]4(O)[C@@H](C2)N(CC2CC2)CC[C@]314 [Codrug I] here?
The value was 0.0803 days ^−1.

What about the “Stability (approx. half-life)” value [2] of the same compound?
Its value is 8.72 ± 1.05 days.

What about the Solubility [3] of the same compound?
Its Solubility is 7.23 mM (≈ 4480 µg/mL).

What about the formulation half-life [4] of the same compound?
The formulation half-life was 96 to 120 h.

What about the “NTX and DIC (parent drugs) in the skin” value [5] of the same compound?
The value was “quantifiable”.
